The source of these data is ChEMBL document CHEMBL3352604, “Development of novel azabenzofuran TRPA1 antagonists as in vivo tools” (Bioorg Med Chem Lett, 2014).

Data set [1] can be described thus: Clearance in rat liver microsomes. To be noted: read-out: CLH. It counts as ADME.
A short description of data set [2]: Solubility in fasted state simulated intestinal fluid at pH 6.8. It is filed as ADME.
Data set [3] is described as follows: Solubility in 0.01 N HCl solution in water. It is filed as physicochemical. In outline:
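Solubility measured in 0.01 N hydrogen chloride solution in water.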

Data set [4] deals with T1, Transient receptor potential cation channel subfamily A member 1 (Rattus norvegicus, UniProt Q6RI86). The data set is described as follows: Agonist activity at rat TRPA1 by [45Ca2+] fluorimetry assay.
A short description of data set [5]: Solubility in PBS buffer at pH 7.4. It counts as physicochemical. In outline: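 Solubility measured in phosphate buffered saline, pH 7.4.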
A short description of data set [6]: Clearance in human liver microsomes. It counts as ADME. To be noted: read-out: CLH.
In data set [7] the target is T1, Transient receptor potential cation channel subfamily A member 1. The experiment in a line: Antagonist activity at rat TRPA1 assessed as inhibition of AITC-induced calcium uptake by [45Ca2+] fluorimetry assay. In outline: (§1)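 Antagonism read by 45Ca2+ fluorimetry in cells expressing rat or human TRPA1. IC50 determined. Where no IC50 was obtained, % inhibition was measured at a single 2 μM point.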

Data set [8] addresses T2, Transient receptor potential cation channel subfamily A member 1 (Homo sapiens, UniProt O75762). The data set is described as follows: Agonist activity at human TRPA1 by [45Ca2+] fluorimetry assay.
Data set [9] deals with T2, Transient receptor potential cation channel subfamily A member 1. The data set is described as follows: Antagonist activity at human TRPA1 assessed as inhibition of AITC-induced calcium uptake by [45Ca2+] fluorimetry assay. In outline: as §1

Converted amounts (≈) assume the structure as drawn. Bounds are passed on as bounds.

T1 sequence (Q6RI86 whole entry): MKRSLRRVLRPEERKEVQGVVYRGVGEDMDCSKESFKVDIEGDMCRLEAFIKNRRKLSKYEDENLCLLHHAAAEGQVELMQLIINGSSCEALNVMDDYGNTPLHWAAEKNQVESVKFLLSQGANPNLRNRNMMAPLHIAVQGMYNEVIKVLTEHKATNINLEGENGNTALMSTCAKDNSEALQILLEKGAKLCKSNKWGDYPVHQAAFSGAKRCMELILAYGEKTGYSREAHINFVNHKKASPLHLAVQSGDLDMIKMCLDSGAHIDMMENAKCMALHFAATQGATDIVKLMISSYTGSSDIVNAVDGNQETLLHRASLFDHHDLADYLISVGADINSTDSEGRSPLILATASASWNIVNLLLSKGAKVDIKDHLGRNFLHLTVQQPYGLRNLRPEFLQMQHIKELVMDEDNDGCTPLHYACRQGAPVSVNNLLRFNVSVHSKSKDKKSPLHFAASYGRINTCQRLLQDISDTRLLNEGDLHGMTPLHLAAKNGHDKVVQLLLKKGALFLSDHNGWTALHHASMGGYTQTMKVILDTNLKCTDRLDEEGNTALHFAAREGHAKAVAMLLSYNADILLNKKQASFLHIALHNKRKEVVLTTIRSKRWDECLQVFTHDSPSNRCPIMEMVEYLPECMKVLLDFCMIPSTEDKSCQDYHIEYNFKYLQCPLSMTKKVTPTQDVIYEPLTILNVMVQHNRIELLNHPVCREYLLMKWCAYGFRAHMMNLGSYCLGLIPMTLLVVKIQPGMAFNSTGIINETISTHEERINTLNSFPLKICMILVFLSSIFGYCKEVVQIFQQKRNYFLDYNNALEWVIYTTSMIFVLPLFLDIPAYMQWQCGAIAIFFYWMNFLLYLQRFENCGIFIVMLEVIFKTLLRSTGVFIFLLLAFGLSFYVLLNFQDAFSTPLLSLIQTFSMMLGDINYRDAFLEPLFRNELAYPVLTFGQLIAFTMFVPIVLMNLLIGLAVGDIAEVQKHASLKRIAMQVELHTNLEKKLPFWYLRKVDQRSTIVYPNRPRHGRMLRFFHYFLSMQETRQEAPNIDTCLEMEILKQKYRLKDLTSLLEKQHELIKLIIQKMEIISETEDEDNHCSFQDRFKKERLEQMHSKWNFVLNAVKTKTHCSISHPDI
T2 sequence (O75762 whole entry): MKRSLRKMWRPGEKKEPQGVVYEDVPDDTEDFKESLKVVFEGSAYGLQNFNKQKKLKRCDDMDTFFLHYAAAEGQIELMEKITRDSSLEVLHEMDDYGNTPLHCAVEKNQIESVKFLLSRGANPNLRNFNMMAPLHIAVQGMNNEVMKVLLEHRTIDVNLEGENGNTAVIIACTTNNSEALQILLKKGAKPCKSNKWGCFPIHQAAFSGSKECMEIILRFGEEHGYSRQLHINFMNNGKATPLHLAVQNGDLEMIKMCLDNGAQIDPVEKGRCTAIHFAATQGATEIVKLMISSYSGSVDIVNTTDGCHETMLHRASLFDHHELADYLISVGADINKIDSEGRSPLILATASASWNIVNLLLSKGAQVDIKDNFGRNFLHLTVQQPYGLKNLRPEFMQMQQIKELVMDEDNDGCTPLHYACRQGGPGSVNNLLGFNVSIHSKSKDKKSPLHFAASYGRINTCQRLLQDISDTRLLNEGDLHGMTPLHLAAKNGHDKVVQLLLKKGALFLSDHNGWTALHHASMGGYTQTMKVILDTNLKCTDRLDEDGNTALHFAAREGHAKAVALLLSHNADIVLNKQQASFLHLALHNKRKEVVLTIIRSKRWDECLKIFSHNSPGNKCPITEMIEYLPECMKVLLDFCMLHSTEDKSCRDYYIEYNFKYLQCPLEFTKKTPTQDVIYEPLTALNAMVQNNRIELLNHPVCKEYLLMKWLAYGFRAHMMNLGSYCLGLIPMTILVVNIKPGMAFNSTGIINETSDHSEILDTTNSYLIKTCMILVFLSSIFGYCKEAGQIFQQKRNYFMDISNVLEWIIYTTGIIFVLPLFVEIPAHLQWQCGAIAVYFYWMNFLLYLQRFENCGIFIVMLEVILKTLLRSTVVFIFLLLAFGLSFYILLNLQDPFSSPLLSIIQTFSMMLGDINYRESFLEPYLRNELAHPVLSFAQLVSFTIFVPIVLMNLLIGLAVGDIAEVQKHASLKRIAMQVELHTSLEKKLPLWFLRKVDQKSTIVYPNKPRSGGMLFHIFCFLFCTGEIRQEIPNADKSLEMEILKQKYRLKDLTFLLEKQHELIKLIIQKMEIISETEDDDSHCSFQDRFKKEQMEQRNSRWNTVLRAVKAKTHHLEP

For the compound `COCCCOc1cncc(C2NC(=S)NC3=C2C(=O)c2ccccc23)c1` (configuration not stated), the values for the microsomal CLint in data set [1] and in data set [6] were 200 µL/min/mg and 90 µL/min/mg, respectively. For the same compound, the solubility is 14 µg/mL (≈ 36.7 µM) in data set [2], 120 µg/mL (≈ 315 µM) in data set [3] and 2.8 µg/mL (≈ 7.34 µM) in data set [5]. In addition, the EC50 in data set [4] and in data set [8] was more than 40000 nM throughout. Besides, the results for the half-maximal inhibitory concentration (IC50) in [7] and in data set [9] were 530 nM and 1200 nM, respectively.

Turning to `COCCCOc1cc(C2NC(=S)NC3=C2C(=O)c2ccccc23)ccn1` (configuration not stated), the microsomal CLint in data set [1] was determined as 350 µL/min/mg; in data set [6], 82 µL/min/mg. Further, the concentration in solution in data set [3] (solubility) came to 22 µg/mL (≈ 57.7 µM). Moreover, the 50% effective concentration (EC50) in data set [4] and in [8] was more than 40000 nM each time. Further, the IC50 in data set [7] and in data set [9] was more than 40000 nM in each case.

As to `COCCCOc1cccc([C@H]2NC(=S)Nc3c2oc2ccccc32)c1`, the microsomal CLint was determined as 350 µL/min/mg in data set [1] and 90 µL/min/mg in data set [6]. Further, the figures for the solubility in data set [2], in data set [3] and in data set [5] were 23 µg/mL (≈ 62.4 µM), 1 µg/mL (≈ 2.71 µM) and 1 µg/mL (≈ 2.71 µM), respectively. In addition, the concentration for a half-maximal effect (EC50) in data set [4] and in data set [8] was more than 40000 nM in each case. The IC50 in [7] was 230 nM; in data set [9] it was 590 nM.

On to `COCCCOc1cccc(C2NC(=S)NC3=C2C(=O)c2ccccc23)n1` (configuration not stated), for which the microsomal CLint in data set [1] came out at 230 µL/min/mg; in data set [6], 160 µL/min/mg. In addition, the solubility is 35 µg/mL (≈ 91.8 µM) in data set [2], 17 µg/mL (≈ 44.6 µM) in data set [3] and 36 µg/mL (≈ 94.4 µM) in [5]. Further, the 50% effective concentration (EC50) in data set [4] and in data set [8] was more than 40000 nM throughout. Further, the half-inhibitory concentration (IC50) was 1000 nM in [7] and 970 nM in data set [9].

As to `O=C1C2=C(NC(=S)NC2c2cccc(OCc3ccccn3)c2)c2ccccc21` (configuration not stated), the values for the microsomal CLint in data set [1] and in [6] were 310 µL/min/mg and 180 µL/min/mg, respectively. Further, the solubility in data set [2] was 200 µg/mL (≈ 501 µM); in data set [3] it was 1 µg/mL (≈ 2.5 µM); in data set [5] it was 10 µg/mL (≈ 25 µM). Also, the EC50 in data set [4] and in [8] was more than 40000 nM each time. Also, the figures for the half-inhibitory concentration (IC50) in [7] and in [9] were 230 nM and 300 nM, respectively.

For the compound `O=C1C2=C(NC(=S)NC2c2cccc(OCc3cccnc3)c2)c2ccccc21` (configuration not stated), the results for the microsomal CLint in [1] and in data set [6] were 250 µL/min/mg and 150 µL/min/mg, respectively. Moreover, the solubility in [2] was 15 µg/mL (≈ 37.5 µM); in data set [3], 140 µg/mL (≈ 350 µM); in [5], 1 µg/mL (≈ 2.5 µM). In addition, the EC50 in data set [4] and in data set [8] was more than 40000 nM each time. Also, the IC50 in data set [7] turned out to be 360 nM; in data set [9], 710 nM.

The term solubility denotes how much of the substance goes into solution per volume. Read a high solubility as much dissolved substance. As usually defined, the EC50 is the concentration needed to bring the measured effect to its halfway point. High values mean weaker potency, low ones greater potency. A word on the IC50: it is the concentration needed to halve the response being measured.
